The values below come from ChEMBL document CHEMBL5131562, “1,3-Dioxane-Linked Novel Bacterial Topoisomerase Inhibitors: Expanding Structural Diversity and the Antibacterial Spectrum” (ACS Med Chem Lett, 2022).

The MIC is the smallest concentration in the dilution series that meets the test's criterion for growth inhibition. Read a high MIC as a need for much substance. Usually IC50 stands for the concentration that gives 50% inhibition. As a reminder, the half-life is how long it takes for the measured level to halve.

Values after ≈ are worked out from the molar mass of the structure shown.

For the first data set, the system named is Staphylococcus aureus. The data set can be described thus: Antibacterial activity against Staphylococcus aureus 3527 by CLSI method. The data set is classed as functional.
Details: not given
`O=c1ccc2ccc(F)c3c2n1CC3C[C@H]1OC[C@H](NCc2cc3c(nn2)OCCS3)CO1` (some centres not stated) showed an MIC of 1 µg/mL (≈ 2.13 µM).

For another data set, the system named is Staphylococcus aureus. The data set can be described thus: Antibacterial activity against Staphylococcus aureus harbouring GyrA D83N mutant by CLSI method.
Details: not given
The data set is classed as functional.
In the case of `O=c1ccc2ccc(F)c3c2n1CC3C[C@H]1OC[C@H](NCc2cc3c(nn2)OCCS3)CO1` (some centres not stated), the MIC was found to be 8 µg/mL (≈ 17 µM).

The test system of another data set is Staphylococcus aureus. The data set can be described thus: Antibacterial activity against methicillin-resistant Staphylococcus aureus USA300 by CLSI method. The data set is classed as functional.
Details: not given
`O=c1ccc2ccc(F)c3c2n1CC3C[C@H]1OC[C@H](NCc2cc3c(nn2)OCCS3)CO1` (some centres not stated) yielded an MIC of 1 µg/mL (≈ 2.13 µM).

Another data set addresses DNA gyrase (Staphylococcus aureus, UniProt P0A0K8+P20831). The data set can be described thus: Inhibition of Staphylococcus aureus DNA gyrase supercoiling activity incubated for 25 min by ethidium bromide/bromophenol blue staining based agarose gel electrophoresis analysis.
Details: not given
The data set is classed as protein-complex assay.
In turn, `O=c1ccc2ccc(F)c3c2n1CC3C[C@H]1OC[C@H](NCc2cc3c(nn2)OCCS3)CO1` (some centres not stated) displayed an IC50 of 1.7 µM.

The next data set has as its system Neisseria gonorrhoeae. The data set can be described thus: Antimicrobial activity against Neisseria gonorrhoeae M strain harbouring type 2 topoisomerase GyrA S91F,D95G mutant incubated for 20 hrs by agar dilution method. The data set is classed as functional.
Details: not given
(In general: In agar dilution the substance is mixed into plates at graded concentrations.)
In turn, `O=C(O)c1cn(C2CC2)c2cc(N3CCNCC3)c(F)cc2c1=O` [CIPROFLOXACIN] gave an MIC of 2 µg/mL (≈ 6.04 µM).

Molecular target in a further data set: not listed separately
The data set can be described thus: Inhibition of Neisseria gonorrhoeae DNA gyrase supercoiling activity incubated for 25 min by ethidium bromide/bromophenol blue staining based agarose gel electrophoresis analysis.
Details: not given
The method in brief: (§1)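 The N. gonorrhoeae enzymes were assayed separately: supercoiling by DNA gyrase, and decatenation of kDNA by topoisomerase IV. Concentration–response data were collected over at least three independent experiments and summarized with standard deviation, and IC50 values were derived.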
As to `COc1ccc2ncc(F)c(C[C@H](O)[C@H]3OC[C@H](NCc4cc5c(nn4)OCCS5)CO3)c2n1`, the IC50 stood at 33 µM.

Test system in another data set: not listed separately
The data set can be described thus: Cytotoxicity activity against human K562 cells assessed as inhibition of cellular growth. The data set is classed as toxicity, cell-based.
Details: not given
The method in brief: (§2)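 Human K562 leukemia cells were tested alongside K/VP.5, an etoposide-resistant clonal subline derived from them that has reduced levels of human topoisomerase IIα. Cell growth inhibition was expressed as an IC50.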
In the case of `O=c1ccc2ccc(F)c3c2n1CC3C[C@H]1OC[C@H](NCc2cc3c(nn2)OCCS3)CO1` (some centres not stated), the IC50 amounted to 38.7 µM.

In a further data set the test system is Neisseria gonorrhoeae. The data set can be described thus: Antimicrobial activity against Neisseria gonorrhoeae K strain harbouring type 2 topoisomerase GyrA S91F, D95N and ParC S87R, S88P mutant incubated for 20 to 24 hrs by CLSI protocol based broth microdilution method. The data set is classed as functional. Particulars: time 20-24 hrs. (In general: In broth dilution the organism is exposed to a series of concentrations in liquid medium.)
`COc1ccc2ncc(F)c(C[C@H](O)[C@H]3OC[C@H](NCc4cc5c(nn4)OCCS5)CO3)c2n1` had an MIC of 16 µg/mL (≈ 32.7 µM).
Same read-out and setting: under `O=c1ccc2ccc(F)c3c2n1CC3C[C@H]1OC[C@H](NCc2cc3c(nn2)OCCS3)CO1` (some centres not stated) stands 32 µg/mL (≈ 68 µM).

The test system of another data set is Staphylococcus aureus. The data set can be described thus: Selectivity ratio of IC50 for inhibition of Staphylococcus aureus DNA topoisomerase 4 decatenation activity to IC50 for inhibition of Staphylococcus aureus DNA gyrase supercoiling activity.
Details: not given
In the case of `O=c1ccc2ccc(F)c3c2n1CC3C[C@H]1OC[C@H](NCc2cc3c(nn2)OCCS3)CO1` (some centres not stated), the Ratio IC50 came out at 4.4.

Test system in a further data set: not listed separately
The data set can be described thus: Metabolic stability in mouse liver microsomes assessed as half life. The data set is classed as ADME, Microsome.
Details: not given
Regarding `O=c1ccc2ccc(F)c3c2n1CC3C[C@H]1OC[C@H](NCc2cc3c(nn2)OCCS3)CO1` (some centres not stated), the half-life was 21.9 min.

Molecular target in the next data set: not listed separately
The data set can be described thus: Inhibition of Neisseria gonorrhoeae DNA topoisomerase 4 decatenation activity using kDNA as substrate incubated for 10 to 20 min by ethidium bromide/bromophenol blue staining based agarose gel electrophoresis analysis.
Details: not given
The method in brief: as §1
The compound `COc1ccc2ncc(F)c(C[C@H](O)[C@H]3OC[C@H](NCc4cc5c(nn4)OCCS5)CO3)c2n1` had a 50% inhibitory concentration (IC50) of 83 µM.

The test system of a further data set is Neisseria gonorrhoeae. The data set can be described thus: Antimicrobial activity against Neisseria gonorrhoeae L strain harbouring type 2 topoisomerase GyrA S91F,D95N and ParC D86N,S88P mutant incubated for 20 hrs by agar dilution method. The data set is classed as functional.
Details: not given
In turn, `O=C(O)c1cn(C2CC2)c2cc(N3CCNCC3)c(F)cc2c1=O` [CIPROFLOXACIN] displayed an MIC above 8 µg/mL.

Another data set has as its target Voltage-gated inwardly rectifying potassium channel KCNH2 (Homo sapiens, UniProt Q12809). The data set can be described thus: Inhibition of hERG cardiac ion channel.
Details: not given
The data set is classed as toxicity. The method in brief: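 hERG channel inhibition was run by a contract lab. […] Determinations were made in duplicate or triplicate (n = 2 or 3).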
A general note: hERG is a cardiac potassium channel; its block is linked to QT prolongation.
`O=c1ccc2ccc(F)c3c2n1CC3C[C@H]1OC[C@H](NCc2cc3c(nn2)OCCS3)CO1` (some centres not stated) came in with an IC50 of 200 µM.

A further data set has as its system Neisseria gonorrhoeae. The data set can be described thus: Antimicrobial activity against wild type Neisseria gonorrhoeae V strain harbouring type 2 topoisomerase GyrA S91F, D95G and ParC S87R mutant incubated for 20 to 24 hrs by CLSI protocol based broth microdilution method. Particulars: time 20-24 hrs. The data set is classed as functional.
With `COc1ccc2ncc(F)c(C[C@H](O)[C@H]3OC[C@H](NCc4cc5c(nn4)OCCS5)CO3)c2n1`, the MIC was at most 0.03 µg/mL.
The same measure, in the same setting: under `O=c1ccc2ccc(F)c3c2n1CC3C[C@H]1OC[C@H](NCc2cc3c(nn2)OCCS3)CO1` (some centres not stated) stands 4 µg/mL (≈ 8.5 µM).

Another data set concerns Neisseria gonorrhoeae. The data set can be described thus: Antimicrobial activity against wild type Neisseria gonorrhoeae O strain incubated for 20 to 24 hrs by CLSI protocol based broth microdilution method. Particulars: time 20-24 hrs. The data set is classed as functional.
The compound `COc1ccc2ncc(F)c(C[C@H](O)[C@H]3OC[C@H](NCc4cc5c(nn4)OCCS5)CO3)c2n1` returned a minimal inhibitory concentration (MIC) of 16 µg/mL (≈ 32.7 µM).
Still for that read-out and setting: with `O=c1ccc2ccc(F)c3c2n1CC3C[C@H]1OC[C@H](NCc2cc3c(nn2)OCCS3)CO1` (some centres not stated) the figure was 16 µg/mL (≈ 34 µM).

The next data set concerns Staphylococcus aureus. The data set can be described thus: Antibacterial activity against cystic fibrosis isolate Staphylococcus aureus by CLSI method. The data set is classed as functional.
Details: not given
Compound `O=c1ccc2ccc(F)c3c2n1CC3C[C@H]1OC[C@H](NCc2cc3c(nn2)OCCS3)CO1` (some centres not stated) came in with an MIC of 0.5 µg/mL (≈ 1.06 µM).

Test system in the next data set: not listed separately
The data set can be described thus: Cytotoxicity activity against human K/VP.5 cells assessed as inhibition of cellular growth. The data set is classed as toxicity, cell-based.
Details: not given
The essentials:
as §2
For `O=c1ccc2ccc(F)c3c2n1CC3C[C@H]1OC[C@H](NCc2cc3c(nn2)OCCS3)CO1` (some centres not stated), the IC50 was found to be 103 µM.

The test system of a further data set is Neisseria gonorrhoeae. The data set can be described thus: Antimicrobial activity against wild type Neisseria gonorrhoeae ATCC 49226 incubated for 20 to 24 hrs by CLSI protocol based broth microdilution method. The data set is classed as functional. Particulars: time 20-24 hrs.
For the compound `COc1ccc2ncc(F)c(C[C@H](O)[C@H]3OC[C@H](NCc4cc5c(nn4)OCCS5)CO3)c2n1`, the MIC amounted to 8 µg/mL (≈ 16.3 µM).
`O=c1ccc2ccc(F)c3c2n1CC3C[C@H]1OC[C@H](NCc2cc3c(nn2)OCCS3)CO1` (some centres not stated) registered a minimum inhibitory concentration (MIC) of 16 µg/mL (≈ 34 µM).

A further data set relates to Staphylococcus aureus. The data set can be described thus: Antibacterial activity against Staphylococcus aureus ATCC 29213 by CLSI method. The data set is classed as functional.
Details: not given
As for `O=c1ccc2ccc(F)c3c2n1CC3C[C@H]1OC[C@H](NCc2cc3c(nn2)OCCS3)CO1` (some centres not stated), the MIC was 0.5 µg/mL (≈ 1.06 µM).

A further data set deals with Topoisomerase IV (Staphylococcus aureus, UniProt P0C1S7+P0C1U9). The data set can be described thus: Inhibition of Staphylococcus aureus DNA topoisomerase 4 decatenation activity using kDNA as substrate incubated for 10 to 20 min by ethidium bromide/bromophenol blue staining based agarose gel electrophoresis analysis. The data set is classed as protein-complex assay.
Details: not given
`O=c1ccc2ccc(F)c3c2n1CC3C[C@H]1OC[C@H](NCc2cc3c(nn2)OCCS3)CO1` (some centres not stated): the IC50 was determined as 7.4 µM.

For the next data set, the system named is Neisseria gonorrhoeae. The data set can be described thus: Antimicrobial activity against wild type Neisseria gonorrhoeae Y strain harbouring type 2 topoisomerase GyrA S91F, D95G and ParC S87R mutant incubated for 20 to 24 hrs by CLSI protocol based broth microdilution method. The data set is classed as functional. Particulars: time 20-24 hrs.
Turning to `COc1ccc2ncc(F)c(C[C@H](O)[C@H]3OC[C@H](NCc4cc5c(nn4)OCCS5)CO3)c2n1`, the MIC worked out at 0.5 µg/mL (≈ 1.02 µM).
The compound `O=c1ccc2ccc(F)c3c2n1CC3C[C@H]1OC[C@H](NCc2cc3c(nn2)OCCS3)CO1` (some centres not stated) displayed an MIC of 2 µg/mL (≈ 4.25 µM).

In a further data set the test system is Neisseria gonorrhoeae. The data set can be described thus: Antimicrobial activity against wild type Neisseria gonorrhoeae F strain incubated for 20 to 24 hrs by CLSI protocol based broth microdilution method. The data set is classed as functional. Particulars: time 20-24 hrs.
Compound `COc1ccc2ncc(F)c(C[C@H](O)[C@H]3OC[C@H](NCc4cc5c(nn4)OCCS5)CO3)c2n1` registered an MIC of 1 µg/mL (≈ 2.04 µM).
Still for that read-out and setting: with `O=c1ccc2ccc(F)c3c2n1CC3C[C@H]1OC[C@H](NCc2cc3c(nn2)OCCS3)CO1` (some centres not stated) the figure was 2 µg/mL (≈ 4.25 µM).

The subject of another data set is Neisseria gonorrhoeae. The data set can be described thus: Antimicrobial activity against Neisseria gonorrhoeae G strain harbouring type 2 topoisomerase GyrA S91F and ParE G410V mutant incubated for 20 to 24 hrs by CLSI protocol based broth microdilution method. The data set is classed as functional. As to conditions: time 20-24 hrs.
`COc1ccc2ncc(F)c(C[C@H](O)[C@H]3OC[C@H](NCc4cc5c(nn4)OCCS5)CO3)c2n1` registered an MIC of 32 µg/mL (≈ 65.4 µM).
On the same count and under the same terms, with `O=c1ccc2ccc(F)c3c2n1CC3C[C@H]1OC[C@H](NCc2cc3c(nn2)OCCS3)CO1` (some centres not stated) the figure was 32 µg/mL (≈ 68 µM).

In a further data set the test system is Neisseria gonorrhoeae. The data set can be described thus: Antimicrobial activity against wild type Neisseria gonorrhoeae P strain incubated for 20 to 24 hrs by CLSI protocol based broth microdilution method. The data set is classed as functional. Particulars: time 20-24 hrs.
In the case of `COc1ccc2ncc(F)c(C[C@H](O)[C@H]3OC[C@H](NCc4cc5c(nn4)OCCS5)CO3)c2n1`, 16 µg/mL (≈ 32.7 µM) was the least that counted as inhibitory (MIC).
Same read-out and setting: under `O=c1ccc2ccc(F)c3c2n1CC3C[C@H]1OC[C@H](NCc2cc3c(nn2)OCCS3)CO1` (some centres not stated) stands 16 µg/mL (≈ 34 µM).
